How the values were obtained:
[1] = biological target: T1, Acyl-protein thioesterase 1 (Homo sapiens, UniProt O75608); experiment: Inhibition of APT1 (unknown origin)
[2] = biological target: T2, Acyl-protein thioesterase 2 (Homo sapiens, UniProt O95372); experiment: Inhibition of APT2 (unknown origin)
[3] = biological target: T1, Acyl-protein thioesterase 1; experiment: Inhibition of human APT1
Procedure, shortened: (§1)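 Potency and selectivity were measured by gel-based competitive ABPP. The enzyme source was preincubated with inhibitor, then labeled with a fluorophosphonate activity-based probe. Residual active-site labeling was visualized in-gel.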

[4] = biological target: T3, sn-1-specific diacylglycerol lipase ABHD11 (Homo sapiens, UniProt Q8NFV4); experiment: Inhibition of ABHD11 (unknown origin); procedure, shortened: as §1
T3 sequence (Q8NFV4 whole entry): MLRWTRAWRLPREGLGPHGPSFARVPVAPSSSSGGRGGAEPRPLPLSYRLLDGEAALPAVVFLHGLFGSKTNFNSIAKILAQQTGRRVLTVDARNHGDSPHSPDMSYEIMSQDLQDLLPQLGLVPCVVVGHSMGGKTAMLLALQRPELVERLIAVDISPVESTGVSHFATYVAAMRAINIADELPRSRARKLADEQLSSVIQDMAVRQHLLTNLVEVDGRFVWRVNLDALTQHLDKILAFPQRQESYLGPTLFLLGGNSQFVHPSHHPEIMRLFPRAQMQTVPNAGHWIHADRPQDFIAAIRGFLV

[5] = biological target: T2, Acyl-protein thioesterase 2; experiment: Inhibition of human APT2; procedure, shortened: as §1
[6] = Inhibition of Toxoplasma gondii ASH1
Procedure, shortened: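 The Toxoplasma gondii APT homologue TgASH1 was assayed by competitive ABPP. The inhibitor was preincubated, followed by activity-based probe labeling. Loss of probe labeling of TgASH1 was scored across inhibitor concentrations.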

[7] = biological target: T2, Acyl-protein thioesterase 2; experiment: Inhibition of APT2 (unknown origin) by enzyme kinetic assay
[8] = biological target: T2, Acyl-protein thioesterase 2; experiment: Inhibition of APT2 (unknown origin) by FluPol-ABPP assay
Procedure, shortened: (§2)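 Fluorescence polarization competitive ABPP (FluoPol-ABPP) in high-throughput format. Recombinant human APT enzyme was preincubated with candidate inhibitor at 10 µM. FP-TAMRA was then added for a short, time-dependent reaction under non-equilibrium conditions. Read-out was the polarization signal of probe labeling of the active site.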

[9] = biological target: T1, Acyl-protein thioesterase 1; experiment: Inhibition of APT1 (unknown origin) by FluPol-ABPP assay; procedure, shortened: as §2

T1 sequence (O75608 whole entry): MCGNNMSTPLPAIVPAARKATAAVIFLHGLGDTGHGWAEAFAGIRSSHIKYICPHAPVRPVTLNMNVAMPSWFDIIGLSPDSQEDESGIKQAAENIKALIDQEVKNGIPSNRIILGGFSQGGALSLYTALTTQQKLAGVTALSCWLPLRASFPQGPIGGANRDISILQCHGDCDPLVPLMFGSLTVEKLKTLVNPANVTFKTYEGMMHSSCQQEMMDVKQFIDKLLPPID
T2 sequence (O95372 whole entry): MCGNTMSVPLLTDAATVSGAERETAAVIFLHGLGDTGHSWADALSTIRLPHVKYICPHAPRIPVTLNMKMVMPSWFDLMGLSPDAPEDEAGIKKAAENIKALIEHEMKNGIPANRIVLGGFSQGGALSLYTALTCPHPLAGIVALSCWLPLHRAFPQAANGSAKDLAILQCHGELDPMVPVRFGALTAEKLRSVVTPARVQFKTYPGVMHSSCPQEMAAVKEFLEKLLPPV

SMILES | IC50 [3] [nM] | IC50 [4] [nM] | IC50 [5] [nM] | further results
CCCCCCCCCC[C@@H]1C(=O)O[C@H]1CCc1ccc(OC)c(OC)c1 [PALMOSTATIN B] |  |  |  | IC50 [1]: 5.4 nM; IC50 [2]: 37.7 nM; Ki [2]: 34 nM
O=C(N1CCCCC1)n1ncc(C(O)(c2ccccc2)c2ccccc2)n1 | < 30 | < 30 | 200 | 
CCCOc1oc(=O)c2cc(N)ccc2c1Cl |  |  |  | IC50 [6]: 1320 nM
CN(C)CCOB(c1ccccc1)c1ccc(COCc2ccc(B(OCCN(C)C)c3ccccc3)cc2)cc1 |  |  |  | Ki [7]: 730 nM
COc1ccc(N2CCN(C(=O)c3cc4c(s3)-c3ccccc3S(=O)(=O)C4)CC2)cc1 |  |  |  | Ki [8]: 230 nM; Ki [9]: > 10000 nM
CCCCCCCCCC[C@@H]1C(=O)O[C@H]1CCCCS(=O)(=O)CCCN(C)C |  |  |  | IC50 [2]: 19.6 nM
O=C(CN1CCN(C(=O)c2ccco2)CC1)Nc1cc(C(F)(F)F)ccc1Cl |  |  |  | Ki [8]: > 10000 nM
CCC1CCCCN1C(=O)n1ncc(C(O)(c2ccccc2)c2ccccc2)n1 (stereo not drawn) | > 10000 | < 30 | > 10000 | 
CC(C)(C)C1CCN(C(=O)n2ncc(C(O)(c3ccccc3)c3ccccc3)n2)CC1 | 17 | < 30 | 30 | 

— ChEMBL document CHEMBL3132844, “Acyl protein thioesterase inhibitors as probes of dynamic S-palmitoylation” (Medchemcomm, 2014)
